Data from ChEMBL document CHEMBL4680156, “Discovery of novel pyrido-pyrrolidine hybrid compounds as alpha-glucosidase inhibitors and alternative agent for control of type 1 diabetes” (Eur J Med Chem, 2020).
Calls of active or inactive are those of the source. No cut-off for these calls is given here.

How the values were obtained:
Rattus norvegicus [1] = experiment: Antidiabetic activity against STZ-induced type 1 diabetic Sprague-Dawley rat model assessed as decrease in fasting blood glucose level at 60 mg/kg, po administered once daily for 28 days; assay type: functional, organism-based; settings: time 28.0 day
Outline: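 Male Sprague-Dawley rats (250–320 g, 8–10 weeks) were given STZ 70 mg/kg ip once in 0.1 mmol/L citrate buffer, pH 4.5. Rats with random glucose >125 mg/dl at 4 days were counted diabetic. Dosing was 60 mg/kg in 0.5% saline by gavage once daily for 4 weeks, n=6 per group. After a 6 h fast, tail blood glucose was read by glucometer. Data are mean ± SD; 2-way ANOVA.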

[2] = Intrinsic clearance in mouse liver microsomes at 1 uM up to 60 mins in presence of NADPH by LC-MS/MS analysis; assay type: ADME, Microsome; settings: 1 h
Outline: (§1)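 Liver microsomes (1.0 mg protein/mL) were incubated with compound at 1 μM; reactions were started with 1 mM NADPH. No-NADPH incubations (0 and 60 min) served as stability controls. Reactions were stopped at 0, 5, 15, 30 and 60 min with ice-cold acetonitrile containing internal standard, then centrifuged. Parent loss was tracked by LC-MS/MS.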

Cytochrome P450 = Cytochrome P450 (Homo sapiens, UniProt P04798+P05177+P05181+P08684+P10632+P10635+P11509+P11712+P13584+P20813+P20815+P20853+P24462+P24903+P33260+P33261+P51589+P78329+P98187+Q02928+Q08477+Q16678+Q16696+Q5TCH4+Q6VVX0+Q7Z449+Q8TAV3+Q96SQ9+Q9HB55); experiment: Stability in human liver microsomes assessed as CYP450-mediated drug degradation by measuring proportion of compound metabolised at 1 uM up to 60 mins in presence of NADPH by LC-MS/MS analysis; assay type: ADME; settings: read-out: Drug degradation; outline: as §1
[3] = Cytotoxicity against rat BRIN-BD11 cells assessed as reduction in cell viability at >=10 uM after 24 hrs by MTT assay; assay type: cell-based; settings: brin-bd11, 24 h
Outline: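 BRIN-BD11 rat β-cells were seeded at 10^4 cells/well in RPMI and left overnight. They were exposed 24 h to compound at 100, 30, 10, 3, 1, 0.3 and 0.1 μM. MTT (5 mg/ml stock) was added for 90 min at 37 °C, formazan dissolved in DMSO, and absorbance read at 560 nm.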

Saccharomyces cerevisiae [4] = experiment: Binding affinity to Saccharomyces cerevisiae alpha-glucosidase assessed as decrease in fluorescence intensity at 6.25 to 25 ng/ml after 30 mins by spectrofluorometric method; settings: dose 6.25-25 ng/ml
Outline: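 Yeast α-glucosidase (1.5 U) was pretreated with compound at 6.25 and 25 ng/ml for 30 min at 37 °C. Intrinsic Trp fluorescence was excited at 295 nm and the emission (peak 330 nm) recorded at 298 K. Quenching was scored against free enzyme.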

[5] = Protein binding in rat plasma assessed as bound fraction at 10 uM after 6 hrs by LC-MS/MS analysis; assay type: ADME, cell-free; settings: read-out: PPB (converted)
Outline: (§2)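 Equilibrium dialysis: plasma with compound at 10 μM final on one side, 100 mM sodium phosphate pH 7.4 on the other. Equilibrated at 37 ± 1 °C for 6 h with shaking at 500 rpm. Both sides were sampled, proteins precipitated with organic solvent, and supernatants analysed by LC-MS/MS.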

[6] = Inhibition of Saccharomyces cerevisiae alpha-glucosidase using PNPG as substrate incubated for 10 mins by spectrophotometric method
[7] = Drug recovery in rat plasma at 10 uM after 6 hrs by LC-MS/MS analysis; assay type: ADME, cell-free; settings: read-out: Drug recovery; outline: as §2
Rattus norvegicus [8] = experiment: Decrease in post prandial glucose level in type 1 diabetic Sprague-Dawley rat model at 60 mg/kg, po administered once daily for 28 days; settings: time 28.0 day
[9] = Drug recovery in mouse plasma at 10 uM after 6 hrs by LC-MS/MS analysis; assay type: ADME, cell-free; settings: read-out: Drug recovery; outline: as §2
[10] = Intrinsic clearance in rat liver microsomes at 1 uM up to 60 mins in presence of NADPH by LC-MS/MS analysis; assay type: ADME, Microsome; settings: 1 h; outline: as §1
Saccharomyces cerevisiae [11] = experiment: Binding affinity to Saccharomyces cerevisiae alpha-glucosidase assessed as protein with beta-sheet structure at 0.32 ug/ml by CD spectroscopic method (reference value: 68%); settings: dose 0.32 µg/ml
Outline: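 Compound was added at different concentrations to yeast α-glucosidase (30 U/ml). CD spectra were taken with 3 accumulations (negative bands at 209 and 222 nm). α-Helix and β-sheet content were estimated with secondary-structure estimation software.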

[12] = Stability in rat liver microsomes assessed as CYP450-mediated drug degradation by measuring proportion of compound metabolised at 1 uM up to 60 mins in presence of NADPH by LC-MS/MS analysis; assay type: ADME; settings: read-out: Drug degradation; outline: as §1
[13] = Half life in mouse liver microsomes at 1 uM up to 60 mins in presence of NADPH by LC-MS/MS analysis; assay type: ADME, Microsome; outline: as §1
[14] = target: T1, Tissue alpha-L-fucosidase (Bos taurus, UniProt Q2KIM0); experiment: Inhibition of bovine kidney alpha-fucosidase using […] as substrate incubated for 10 mins by spectrophotometric method
T1 sequence (Q2KIM0 whole entry): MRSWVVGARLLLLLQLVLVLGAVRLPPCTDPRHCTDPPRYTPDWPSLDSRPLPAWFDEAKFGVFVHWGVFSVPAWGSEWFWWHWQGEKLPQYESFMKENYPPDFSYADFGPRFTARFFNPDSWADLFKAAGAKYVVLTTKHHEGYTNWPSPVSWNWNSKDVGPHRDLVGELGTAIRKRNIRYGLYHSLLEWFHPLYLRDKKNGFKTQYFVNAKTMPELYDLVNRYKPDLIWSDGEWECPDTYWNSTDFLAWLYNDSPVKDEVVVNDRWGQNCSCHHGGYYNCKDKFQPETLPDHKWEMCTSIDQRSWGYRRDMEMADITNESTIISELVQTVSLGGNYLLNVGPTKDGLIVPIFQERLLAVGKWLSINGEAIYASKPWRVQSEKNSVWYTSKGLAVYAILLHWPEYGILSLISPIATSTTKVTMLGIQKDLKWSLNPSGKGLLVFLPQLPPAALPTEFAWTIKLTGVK

[15] = Toxicity in STZ-treated diabetic Sprague-Dawley rat model assessed as decrease in body weight at 60 mg/kg, po administered once daily for 28 days; assay type: organism-based; settings: in vivo, 672 h, time 28 day
Outline: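 Male Sprague-Dawley rats (250–320 g, 8–10 weeks) were made diabetic with a single STZ dose (70 mg/kg ip in 0.1 mmol/L citrate buffer, pH 4.5). Random glucose above 125 mg/dl defined diabetes. Dosing was 60 mg/kg in 0.5% saline by gastric gavage once daily for 4 weeks, n=6 per group, with vehicle controls. Body weight was recorded before and after treatment; mean ± SD, 2-way ANOVA.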

[16] = Protein binding in human plasma assessed as unbound fraction at 10 uM after 6 hrs by LC-MS/MS analysis; assay type: ADME, cell-free; outline: as §2
[17] = Clearance in human; assay type: ADME; outline: as §1

CCOC(=O)c1ccc(-n2c(/C=C3\OC(=O)c4c3cc(C)[nH]c4=O)ccc2CO)cc1
Activity (Rattus norvegicus [1]): Active | CLint [2]: 74.1 µL/min/mg | metabolised at 1 h, 1 µM (Cytochrome P450): 96.3% | Activity [3]: Toxic | Activity (Saccharomyces cerevisiae [4]): Active | fraction unbound at 6 h, 10 µM [5]: 0.0156 | IC50 [6]: 0.56 µM | remaining at 6 h, 10 µM [7]: 1.95% | inhibition (Rattus norvegicus [8]): inactive | remaining at 6 h, 10 µM [9]: 15% | CLint [10]: 54.4 µL/min/mg | Activity (Saccharomyces cerevisiae [11]): 63% | metabolised at 1 h, 1 µM [12]: 95.2% | half-life at 1 µM [13]: 9 min | IC50 [14]: 30.4 µM | Activity [15]: Non-Toxic | fraction unbound at 6 h, 10 µM [16]: 0.107 | clearance [17]: 15.1 mL/min/kg
